Results taken from PubChem BioAssay AID1229 (Sanford-Burnham Center for Chemical Genomics, 2008).
About 10 (0.005%) of roughly 190,000 compounds were called active.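 Rule for the calls: active = diaphorase activity raised at least twofold by the compound at 20 µM; inactive = activation factor below 2.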 For the sample, actives were picked, then their nearest neighbours and some compounds at random.

Experiment: compounds boosting diaphorase resazurin reduction – biochemical, uHTS, resorufin fluorescence, counter-screen for diaphorase-coupled primary assays, primary screen (AID 1229)
Conditions: Diaphorase/resazurin coupled assay, 16 min, at 20 µM, active compounds read high, 1 = vehicle wells, 0 = NADH-free wells
How it was run: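 Assay system: Purified diaphorase enzyme from Clostridium kluyveri | Amount: Enzyme 0.07 U/mL final | Dosing: Compound 20 µM once, DMSO 1% | Timing: 16 min reaction at room temperature | Detection: Fluorescence, excitation 544 nm and emission 590 nm | Evaluation: Higher resorufin formation from activation or reduction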

SMILES	activation factor
O=C(CCc1n[nH]c(=O)[nH]c1=O)N/N=C/c1ccc(Br)o1	1 (inactive)
COC(=O)C1=NNC2(c3ccc(C)cc3)C(=O)N(c3cccc(C)c3C)C(=O)C12 (stereo not given)	0.9 (inactive)
COc1ccc(Br)cc1/C=N/Nc1ccc(Cl)c(C(=O)O)c1	0.9 (inactive)
Cc1cc(C)n2nc(SCC(N)=O)nc2n1	1 (inactive)
CC(=O)Nc1ccc(S(=O)(=O)Nc2ccc(-c3ccc4nnc(C)n4n3)cc2)cc1	1.1 (inactive)
O=C(CNC(=O)c1ccccc1)NCC(=O)OCC(=O)c1ccccc1	1.1 (inactive)
CCN(CC(=O)NCCc1ccccc1)S(=O)(=O)c1ccccc1	1 (inactive)
COc1ccc(C)cc1Nc1nc(-c2c(C)[nH]c3ccccc23)cs1	0.9 (inactive)
COc1ccc(/C=C(\C#N)C(=O)NCCCn2ccnc2)cc1	1 (inactive)
Cc1ccc(NC(=O)NNC(=O)c2sccc2-n2cccc2)cc1	1 (inactive)
O=C1c2ccccc2C(=O)N1CCC(O)C[N+](=O)[O-] (stereo not given)	1 (inactive)
Cc1cc(Cl)ccc1C(=O)C1CCCN(C(=O)CCN2CCCO2)C1 (stereo not given)	1 (inactive)
Cc1ccc(S(=O)(=O)Cc2cc(-c3ccc(Cl)cc3)no2)cc1	0.8 (inactive)
CCC(C)N(C(=O)COC(=O)C1C(C(=O)OC)=C(C)NC(C)=C1C(=O)OC)C1CCS(=O)(=O)C1 (stereo not given)	0.9 (inactive)
CC1=C[C@H]2Cc3cc(C)cc(C)c3S(=O)(=O)[C@@H]2C=C1	0.9 (inactive)
CC1CCCCC1NC(=O)/C(C#N)=C/C=C/c1ccccc1[N+](=O)[O-] (stereo not given)	0.8 (inactive)
CCOc1ccc(/C=C(/NC(=O)c2ccccc2)C(=O)NCCC(=O)O)cc1	0.9 (inactive)
NC1=NN(c2cccc(C(=O)O)c2)C(=O)C1	0.9 (inactive)
CC(=O)Nc1ccc(S(=O)(=O)Nc2nccc(/C=C/c3ccccc3F)n2)cc1	0.8 (inactive)
CCO[C@H]1OC(C(=O)NCc2ccccc2)=C[C@@H](c2coc3ccccc3c2=O)[C@@H]1CCCO	0.8 (inactive)
COc1ccc(CCNC(=O)CSc2nc3[nH]ncc3c(=O)n2-c2cccc(C(F)(F)F)c2)cc1OC	0.9 (inactive)
CCOc1ccc(C(=O)NC(=S)Nc2ccc(N3CCOCC3)c(Cl)c2)cc1[N+](=O)[O-]	0.8 (inactive)
CN1CCNC(=O)C1CC(=O)N1CC=C(c2ccc(F)cc2)CC1 (stereo not given)	0.9 (inactive)
CNC(=O)c1ccc(NC(=O)c2cccc(C(F)(F)F)c2)cc1	0.9 (inactive)
O=C(COC(=O)c1ccc(Cl)nc1)NCc1ccc2c(c1)OCO2	1 (inactive)

SMILES	activation factor
COC(=O)CC1=NN(c2ccccc2)C(=O)C1	1.1 (inactive)
O=C(O)c1cccc(NC(=O)c2cc(-c3cccc(Cl)c3)nc3ccccc23)c1	0.8 (inactive)
Cn1cnnc1SCc1nnc(-c2ccccc2Br)o1	1 (inactive)
C/C(=N\NC(=O)CNC(=O)C(c1ccccc1)c1ccccc1)c1ccc(C)cc1	0.9 (inactive)
S=C(Cc1ccc(Cl)cc1)N1CCOCC1	1 (inactive)
CCCCC(=O)Nc1ccc(C(=O)Nc2cc(C(F)(F)F)ccc2Cl)cc1	1 (inactive)
CC(C)=CCCC1(C)C=Cc2c(ccc3c2[nH]c2cc(O)c(C)cc23)O1 (stereo not given)	0.8 (inactive)
Cc1ccccc1C(CC(=O)c1cccs1)C(C#N)C#N (stereo not given)	0.9 (inactive)
CN(C)S(=O)(=O)c1ccc(N2CCCC2=O)c([N+](=O)[O-])c1	0.9 (inactive)
Cc1cc(C(=O)NNC(=S)NC(C)c2ccccc2)cs1 (stereo not given)	1 (inactive)
Cc1cccc(C)c1NC(=O)CNC(=O)Cc1ccc(Br)cc1	0.9 (inactive)
COc1ccccc1C(=O)Nc1ccc(OCc2nnc3c4ccccc4c(C)nn23)cc1	0.8 (inactive)
CCN(CC)CCNCc1ccc(OCc2ccc(Cl)nc2)c(OC)c1	1.1 (inactive)
CN(C)c1ccc(C2Nc3ccccc3C(=O)N2NS(=O)(=O)c2ccccc2)cc1 (stereo not given)	0.9 (inactive)
CCSc1nc(C)c(CCOc2cccc(C)c2)c(=O)[nH]1	1 (inactive)
COc1ccc(N2CCN(C(=O)/C(C#N)=C/c3ccccc3)CC2)cc1	1 (inactive)
NC(N)=N/N=C/c1ccc(Cl)c([N+](=O)[O-])c1	1 (inactive)
CC(C(=O)O)n1cnc2sc3c(c2c1=O)CCCC3 (stereo not given)	0.9 (inactive)
CNC(=O)COc1ccc(S(=O)(=O)Nc2ccccc2)cc1	0.8 (inactive)
O=C(NC(=S)Nc1ccc2oc(=O)ccc2c1)c1ccc(-c2cccc(Cl)c2Cl)o1	1.1 (inactive)
CN1C=CC=C/C1=C1\SC(=S)N(Cc2ccccc2)C1=O	1 (inactive)
CC(=O)C1=C(O)C(=O)N(c2cccnc2)C1c1ccc([N+](=O)[O-])cc1 (stereo not given)	0.9 (inactive)
COC(=O)CCc1sc(Nc2ccc(Br)cc2)nc1-c1ccc(OC)cc1	0.8 (inactive)
COc1cccc(CC2(CO)CCN(Cc3cnc(-c4cccc(C)c4)nc3)CC2)c1	0.7 (inactive)
Cc1ccc(NC(=O)Nc2ccccc2)c(Br)c1	0.9 (inactive)

SMILES	activation factor
COC(=O)/C(C#N)=C/c1occc1C	0.9 (inactive)
O=C(/C(=C/c1cccc(Cl)c1)c1nc2ccccc2[nH]1)c1ccccc1	0.9 (inactive)
NC1=NC(=O)C(Cc2cccc(Cl)c2Cl)S1 (stereo not given)	1 (inactive)
COc1ccc(OC)c(S(=O)(=O)NCCC(C)C)c1	1.1 (inactive)
COc1ccc(CN2CCN(Cc3cn(C)nc3-c3ccccc3)CC2CCO)c(C)c1C (stereo not given)	1 (inactive)
NC(N)=N/N=C/c1ccc(OCc2ccc(Cl)cc2Cl)cc1	2.2 (active)
Cn1c(=O)cc(OCC(=O)N2CCN(c3ccccc3F)CC2)c2ccccc21	0.9 (inactive)
CNC(=S)NNC(=O)c1cccn(Cc2ccccc2)c1=O	1 (inactive)
COCC1CCCN(Cc2cn[nH]c2-c2cc3ccccc3o2)C1 (stereo not given)	0.9 (inactive)
CCOC(=O)C1CCN(C(=O)c2ccccc2N(C)S(=O)(=O)c2ccccc2)CC1	1 (inactive)
Cc1cc(NS(=O)(=O)c2ccc(NC(=O)c3cccc(OC(F)F)c3)cc2)nc(C)n1	1 (inactive)
CCOC(=O)C(NC(=O)CC(C)C)(Nc1sc2c(c1C(N)=O)CCCC2)C(F)(F)F (stereo not given)	0.9 (inactive)
CCOC(=O)C/C(C)=N\Nc1ccc([N+](=O)[O-])cc1[N+](=O)[O-]	0.9 (inactive)
N/C(=N\OC(=O)CCc1ccccc1)c1cccnc1	1 (inactive)
CCOc1ccc(OCc2cccc(C(=O)N(CC)CC)c2)cc1	0.8 (inactive)
O=C(c1ccc2c(c1)N(Cc1ccc(F)cc1)C(=O)c1ccccc1S2(=O)=O)N1CCN(c2ccccn2)CC1	0.8 (inactive)
CC(C)CCN1CCN(Cc2ccc(C(F)(F)F)cc2)CC1CCO (stereo not given)	1 (inactive)
O=S1(=O)CC/C(=N\Nc2ccc(F)cc2)c2ccsc21	0.9 (inactive)
Cc1nc([N+](=O)[O-])cn1CC(=O)Nc1ccc2c(c1)OCO2	0.9 (inactive)
COc1cc(C(=S)NCc2ccccc2)cc(Br)c1O	1 (inactive)
CC(=O)Nc1ccc(-c2csc(NC=C3C(=O)OC(C)(C)OC3=O)n2)cc1	0.9 (inactive)
C#CCOCCOCCOCCNc1nc(N2CCN(C(=O)[C@H](CCCCN)n3cc([C@@H](N)C(C)CC)nn3)CC2)nc(N2CCN(C(=O)[C@H](Cc3ccc(O)cc3)n3cc([C@@H](N)C(C)CC)nn3)CC2)n1 (stereo not given in full)	1.7 (inactive)
COC(=O)/C=C\C(=O)Nc1cccc([N+](=O)[O-])c1	1.1 (inactive)
CC(=O)NCCn1c(SCC(=O)Nc2ccc(C)cc2)nc2ccccc2c1=O	0.9 (inactive)
Cc1cc(C)n(-c2nnc(N3CCN(c4ccccc4)CC3)nn2)n1	0.9 (inactive)
